Activity calls are given as the source filed them.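 The calls were made as follows: active = raises 665 nm absorbance to half the iron-handling mutant's effect in both replicates, half-effect dose under 50 µM; inactive = the rest.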
What was measured:
[1] = system: P. aeruginosa pyoverdine, CAS absorbance 665 nm, 6 h; assay: reduction of P. aeruginosa pyoverdine production, dose response, orthogonal assay for PvdQ inhibitor project, Chrome Azurol S readout, dry powder samples (AID 624033)
Procedure, shortened: (§1)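 Buffer or medium – CAA medium · Compound dosing – 10-point twofold dilution series, top dose 125 µM · Times – 6 h compound culture, 30 °C, then 30 min CAS dye · Technique – CAS dye absorbance, 665 nm · Controls – PvdQ mutant culture as 100% reference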

[2] = as above; conditions: P. aeruginosa pyoverdine, CAS absorbance 665 nm, 6 h
Procedure, shortened: as §1

| SMILES | AC50 [1] [µM] | outcome [2] |
| --- | --- | --- |
| N#CC(c1ccc(Cl)cc1)c1cccc(C(F)(F)F)n1 (stereo unspecified) | 22.9 |  |
| N#CC(c1cccc(Cl)n1)c1ccc(Cl)cc1F (stereo unspecified) | 30.7 |  |
| CN(C)CCCC(C#N)c1ccc(F)cc1 (stereo unspecified) |  | inactive |
| N#CC(c1ccc(Cl)cc1)c1cccc(Cl)n1 (stereo unspecified) | 46.4 |  |
| COCCOCCC(C#N)c1ccc(F)cc1 (stereo unspecified) |  | inactive |
| COCCC(C#N)c1ccc(F)cc1 (stereo unspecified) |  | inactive |
| N#CC(c1ccc(Cl)cc1)c1ccc(Cl)cn1 (stereo unspecified) | 17.7 |  |
| N#CC(c1ccc(Cl)cc1)c1ncccc1Cl (stereo unspecified) | 48.3 |  |
| N#CC(c1cccc(C(F)(F)F)n1)c1ccc(Cl)cc1F (stereo unspecified) | 14.6 |  |
| CCCCC(C#N)c1ccc(F)cc1 (stereo unspecified) | 27.7 |  |
| N#CC(c1ccc(F)cc1)c1cccc(C(F)(F)F)n1 (stereo unspecified) | 6.21 |  |

Source: PubChem BioAssay AID624033 (Broad Institute, 2012)
